Measured values as given in ChEMBL document CHEMBL1153285, “Synthesis and SAR of piperazinyl-N-phenylbenzamides as inhibitors of hepatitis C virus RNA replication in cell culture” (Bioorg Med Chem Lett, 2009).
Activity calls are given as the source filed them. The rule behind the calls is not given here.

test system: Hepacivirus hominis; assay: Inhibition of HCV NS5B deltaC55 polymerase; conditions: not given
How it was run: (§1)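 Cell-free polymerase assays used purified NS5B in its ΔC55 and ΔC21 truncated forms.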

Row | Activity | SMILES
1 | inactive | CC(C)(C)OC(=O)N1CCN(c2ccc(C(=O)Nc3ccc(O)cc3)cc2)CC1

test system: Hepacivirus hominis; assay: Inhibition of HCV NS5B deltaC21 polymerase; conditions: not given; how it was run: as §1

Row | Activity | SMILES
2 | inactive | CC(C)(C)OC(=O)N1CCN(c2ccc(C(=O)Nc3ccc(O)cc3)cc2)CC1

test system: Hepacivirus hominis; assay: Inhibition of helicase activity of HCV NS3/4A protease up to 10 uM; conditions: not given
How it was run: (§2)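 Cell-free assays used purified protein, either the full-length NS3-4A complex or the separate protease and helicase domains. Compound was tested at concentrations up to 10 µM.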

Row | Activity | SMILES
3 | inactive | CC(C)(C)OC(=O)N1CCN(c2ccc(C(=O)Nc3ccc(O)cc3)cc2)CC1

test system: Hepacivirus hominis; assay: Inhibition of ATPase activity of HCV NS3/4A protease up to 10 uM; conditions: not given; how it was run: as §2

Row | Activity | SMILES
4 | inactive | CC(C)(C)OC(=O)N1CCN(c2ccc(C(=O)Nc3ccc(O)cc3)cc2)CC1

test system: Hepatitis C virus; assay: Antiviral activity against HCV infected in human HUH7 cells assessed as inhibition of viral subgenomic RNA replication in presence of 10% fetal calf serum; format: functional, organism-based, Hepacivirus hominis; conditions: Huh-7
How it was run: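 Replication of subgenomic HCV RNA was measured in HUH-7 replicon cells using a modified Bartenschlager procedure. Results are reported as EC50 in µM.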

Row | SMILES | EC50 [nM]
5 | CC(C)(C)OC(=O)N1CCN(c2ccc(C(=O)Nc3ccc(/C=C/c4ccc(O)cc4)cc3)cc2)CC1 | 140
6 | CN(C)c1ccc(NC(=O)c2ccc(N3CCN(C(=O)OC(C)(C)C)CC3)cc2)cc1 | > 10000
7 | O=C(Nc1ccc(O)cc1)c1ccc(N2CCN(C(=O)OCc3ccccc3)CC2)cc1 | 550
8 | CN(CCNC(=O)OC(C)(C)C)c1ccc(C(=O)Nc2ccc(O)cc2)cc1 | > 10000
9 | CC(C)(C)OC(=O)N1CCN(c2ccc(C(=O)Nc3cccc(Br)c3)cc2)CC1 | 580
10 | O=C(Nc1ccc(O)cc1)c1ccc(N2CCN(C(=O)NCc3ccccc3)CC2)cc1 | 2700
11 | CN(C(=O)c1ccc(N2CCN(C(=O)OC(C)(C)C)CC2)cc1)c1ccc(O)cc1 | > 10000
12 | O=C(Nc1ccc(O)cc1)c1ccc(N2CCN(C(=O)Oc3ccccc3)CC2)cc1 | 4100
13 | CC(C)(C)OC(=O)N1CCN(c2ccc(C(=O)Nc3ccc(C(=O)c4ccccc4)cc3)cc2)CC1 | 690
14 | CC(C)(C)OC(=O)N1CCN(c2ccc(C(=O)N[C@H]3CC[C@H](O)CC3)cc2)CC1 | > 10000
15 | CC(C)(C)OC(=O)N1CCN(c2ccc(C(=O)Nc3cc[n+]([O-])cc3)cc2)CC1 | > 10000
16 | CC(C)(C)OC(=O)N1CCN(c2ccc(C(=O)Nc3ccccc3)cc2)CC1 | > 10000
17 | CC(C)(C)OC(=O)N1CCC(c2ccc(C(=O)Nc3ccc(O)cc3)cc2)CC1 | 1700

The next lines start with the values.

Row | EC50 [nM] | SMILES
18 | > 10000 | CC(C)(C)OC(=O)N1CCN(c2cccc(C(=O)Nc3ccc(O)cc3)c2)CC1
19 | 19600 | O=C(Nc1ccc(O)cc1)c1ccc(N2CCN(C(=O)Nc3ccccc3)CC2)cc1
20 | 160 | CC(C)(C)OC(=O)N1CCN(c2ccc(C(=O)Nc3ccc(O)cc3)cc2)CC1
21 | 1600 | CC(C)(C)OC(=O)C1CCN(c2ccc(C(=O)Nc3ccc(O)cc3)cc2)CC1
22 | 9600 | CCOC(=O)N1CCN(c2ccc(C(=O)Nc3ccc(O)cc3)cc2)CC1
23 | > 10000 | CC(=O)Nc1ccc(NC(=O)c2ccc(N3CCN(C(=O)OC(C)(C)C)CC3)cc2)cc1
24 | 780 | CC(C)(C)C(=O)N1CCN(c2ccc(C(=O)Nc3ccc(O)cc3)cc2)CC1
25 | 5600 | CC(C)(C)OC(=O)N1CCN(c2ccc(C(=O)Nc3ccc(C#N)cc3)cc2)CC1
26 | > 10000 | CC(C)(C)OC(=O)N1CCN(c2ccc(C(=O)Nc3ccc(F)cc3)cc2)CC1
27 | 470 | CC(C)(C)NC(=O)N1CCN(c2ccc(C(=O)Nc3ccc(O)cc3)cc2)CC1
